# Measured values reported in paper PMC2859677 (Journal of medicinal chemistry, 2010).
# pIC50: −log10 of the molar value.
# Tests used:
# TLR2 [1] = target: T1, TLR2 (Homo sapiens, UniProt O60603); assay: NF-κB induction; assay type: cell-based
# Method in brief: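 HEK293 cells stably transfected with TLR2, MD2, CD14 and a secreted alkaline phosphatase (sAP) reporter under NF-κB/AP-1 promoters. Cells were kept in selection medium with zeocin and normocin. They were grown in 384-well plates to confluency, then given graded concentrations of stimuli. Supernatant sAP, taken as proportional to NF-κB induction, was read at 620 nm with an alkaline phosphatase-specific chromogen in detection medium.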
# Target sequence in this assay (O60603 21-784): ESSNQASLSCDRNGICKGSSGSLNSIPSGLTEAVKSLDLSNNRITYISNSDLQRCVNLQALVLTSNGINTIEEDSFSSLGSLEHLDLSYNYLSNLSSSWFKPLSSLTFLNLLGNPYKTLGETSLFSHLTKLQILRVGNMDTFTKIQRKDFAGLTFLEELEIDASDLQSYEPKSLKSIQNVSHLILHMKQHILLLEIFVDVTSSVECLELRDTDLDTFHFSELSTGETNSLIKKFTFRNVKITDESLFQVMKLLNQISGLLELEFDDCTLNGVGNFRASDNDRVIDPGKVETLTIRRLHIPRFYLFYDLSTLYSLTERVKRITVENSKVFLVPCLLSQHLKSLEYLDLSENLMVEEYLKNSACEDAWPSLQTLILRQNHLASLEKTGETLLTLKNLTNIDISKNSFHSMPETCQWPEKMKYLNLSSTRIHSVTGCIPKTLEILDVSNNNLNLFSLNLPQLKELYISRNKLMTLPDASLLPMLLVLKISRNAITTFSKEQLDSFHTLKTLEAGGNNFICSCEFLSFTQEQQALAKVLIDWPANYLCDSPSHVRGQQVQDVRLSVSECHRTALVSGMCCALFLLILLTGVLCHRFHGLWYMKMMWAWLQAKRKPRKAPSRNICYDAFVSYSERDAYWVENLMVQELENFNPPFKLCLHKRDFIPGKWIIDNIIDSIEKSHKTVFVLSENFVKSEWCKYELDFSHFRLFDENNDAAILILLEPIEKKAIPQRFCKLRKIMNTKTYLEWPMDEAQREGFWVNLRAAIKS
# Target sequence in this assay (Q9Y2C9 32-796 partner): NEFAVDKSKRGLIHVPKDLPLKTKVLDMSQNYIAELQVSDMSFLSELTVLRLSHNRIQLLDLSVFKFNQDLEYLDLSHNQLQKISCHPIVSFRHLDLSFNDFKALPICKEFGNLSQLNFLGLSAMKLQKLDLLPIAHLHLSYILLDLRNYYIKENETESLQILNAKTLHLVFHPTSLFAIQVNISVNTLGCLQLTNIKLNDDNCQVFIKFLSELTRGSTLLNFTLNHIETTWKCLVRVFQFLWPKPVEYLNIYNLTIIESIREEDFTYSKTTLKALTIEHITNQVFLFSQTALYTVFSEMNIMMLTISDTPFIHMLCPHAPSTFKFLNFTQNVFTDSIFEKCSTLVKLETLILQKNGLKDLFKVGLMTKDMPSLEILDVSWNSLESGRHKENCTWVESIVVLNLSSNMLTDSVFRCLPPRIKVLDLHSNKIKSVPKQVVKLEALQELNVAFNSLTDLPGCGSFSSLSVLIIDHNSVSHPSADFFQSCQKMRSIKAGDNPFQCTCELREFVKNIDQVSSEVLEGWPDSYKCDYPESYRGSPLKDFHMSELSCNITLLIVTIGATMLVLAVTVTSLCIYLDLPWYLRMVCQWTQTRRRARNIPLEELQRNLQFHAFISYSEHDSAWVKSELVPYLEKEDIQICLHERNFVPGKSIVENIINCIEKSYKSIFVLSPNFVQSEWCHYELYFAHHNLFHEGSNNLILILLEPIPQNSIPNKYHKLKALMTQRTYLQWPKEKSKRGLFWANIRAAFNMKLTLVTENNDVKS
# TLR2 [2] = target: T1, TLR2; assay: Test of compounds as TLR2 receptor antagonists; assay type: cell-based
# Target sequence in this assay (O60603 21-784): as the sequence (O60603 21-784) above
# [3] = tested on: patients with inoperable carcinoma of the pancreas; conditions: single intraoperative 20–30 μg intratumoral injection; cited from earlier work
# rabbits = assay: Fever response / acute toxicity in rabbits; assay type: in vivo, rabbit; conditions: dose of 100 ng/kg, manuscript in preparation
# murine cells = conditions: cited from earlier work
compound,measurement,setting,value
"CCCCCCCCCCCCCCCC(=O)OC[C@H](CSCCN)OC(=O)CCCCCCCCCCCCCCC [Compound 6a, (R)-3-(2-aminoethylthio)propane-1,2-diyl dipalmitate]",pIC50,TLR2 [1],6.00
same,TLR2 agonistic activity (in words),TLR2 [1]; human TLR2 reporter gene assay,weakly active
same,Activity as TLR2 receptor antagonist,TLR2 [2],inactive
"CCCCCCCCCCCCCCCC(=O)OC[C@@H](CSCCN)OC(=O)CCCCCCCCCCCCCCC [Compound 6b, (S)-3-(2-aminoethylthio)propane-1,2-diyl dipalmitate]",TLR2 agonistic activity (in words),TLR2 [1]; human TLR2 reporter gene assay,completely inactive
same,Activity as TLR2 receptor antagonist,TLR2 [2],inactive
"CCCCCCCCCCCCCCCC(=O)OC[C@@H](CSCCNC(=O)[C@H](N)CO)OC(=O)CCCCCCCCCCCCCCC [Compound 8b, (S)-3-(2-((R)-2-amino-3-hydroxypropanamido)ethylthio)propane-1,2-diyl dipalmitate]",TLR2 agonistic activity (in words),TLR2 [1]; human TLR2 reporter gene assay,only 8a was active
"CCCCCCCCCCCCCCCC(=O)OC[C@H](CSC[C@H](N)C(=O)OC)OC(=O)CCCCCCCCCCCCCCC [Compound 11, (R)-3-((R)-2-amino-3-methoxy-3-oxopropylthio)propane-1,2-diyl dipalmitate]",TLR2 agonistic activity (in words),TLR2 [1]; human TLR2 reporter gene assay,weakly TLR2-agonistic
"CCCCCCCCCCCCCCCC(=O)OC[C@H](COCC(N)C(=O)N[C@@H](CO)C(=O)OC)OC(=O)CCCCCCCCCCCCCCC (stereo partly drawn) [Compound 21a, (S)-3-(2-amino-3-((S)-3-hydroxy-1-methoxy-1-oxopropan-2-ylamino)-3-oxopropoxy)propane-1,2-diyl dipalmitate]",Activity as TLR2 receptor antagonist,TLR2 [2],inactive
"CCCCCCCCCCCCCCCC(=O)OC[C@H](COCC(N)C(=O)N[C@H](CO)C(=O)OC)OC(=O)CCCCCCCCCCCCCCC (stereo partly drawn) [Compound 21b, (S)-3-(2-amino-3-((R)-3-hydroxy-1-methoxy-1-oxopropan-2-ylamino)-3-oxopropoxy)propane-1,2-diyl dipalmitate]",TLR2 agonistic activity (in words),TLR2 [1]; at the highest concentration tested,inactive
same,Activity as TLR2 receptor antagonist,TLR2 [2],inactive
"CCCCCCCCCCCCCCCCOC[C@H](CSC[C@H](N)C(=O)N[C@@H](CO)C(=O)OC)OCCCCCCCCCCCCCCCC [Compound 28, (S)-methyl 2-((R)-2-amino-3-((R)-2,3-bis(hexadecyloxy)propylthio)propanamido)-3-hydroxypropanoate]",TLR2 agonistic activity (in words),TLR2 [1]; human TLR2 reporter gene assay,entirely inactive
same,Activity as TLR2 receptor antagonist,TLR2 [2],inactive
"CCCCCCCCCCCCCCCC(=O)N[C@H](COC(=O)CCCCCCCCCCCCCCC)CSC[C@H](N)C(=O)N[C@@H](CO)C(=O)OC.O=C(O)C(F)(F)F [Compound 37, (R)-3-((R)-2-amino-3-((S)-3-hydroxy-1-methoxy-1-oxopropan-2-ylamino)-3-oxopropylthio)-2-palmitamidopropyl palmitate]",TLR2 agonistic activity relative to reference lipopeptide PAM2CSK4,TLR2 [1]; compared with PAM2CSK4,weaker by about three orders of magnitude
same,TLR2 agonistic activity (in words),TLR2 [1]; human TLR2 reporter gene assay,partially active
same,Activity as TLR2 receptor antagonist,TLR2 [2],inactive
"CCCCCCCCCCCCCCCC(=O)NC[C@H](CSC[C@H](N)C(=O)N[C@@H](CO)C(=O)OC)NC(=O)CCCCCCCCCCCCCCC [Compound 45, (S)-methyl 2-((R)-2-amino-3-((R)-2,3-dipalmitamidopropylthio)-propanamido)-3-hydroxypropanoate]",TLR2 agonistic activity (in words),TLR2 [1]; human TLR2 reporter gene assay,completely inactive
same,Activity as TLR2 receptor antagonist,TLR2 [2],inactive
MALP-2,Efficacy (survival),[3],efficacious in prolonging survival
same,Tolerability,[3],well-tolerated
lipopolysaccharide [LPS],Fever response,rabbits,robust fever response
same,Secretion of chemokines,murine cells,potently induced the secretion of a similar pattern of chemokines
